M1 agonist = M1 muscarinic receptor agonism | CHO-M1 cells, Fluo-4 calcium fluorescence, agonist mode; stronger effect = higher value | B-score at 10 µM | 64,000 tested, 3% active;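 active means fluorescence rise, raw or as B-score row- and column-corrected plate score, outside the 99.7% band of its plate's samples, either direction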
S1P1 ag pot = S1P1 (human) agonism or agonism potentiation; P21453; S1P1 CRE-bla cells, forskolin, beta-lactamase FRET, potentiator mode; S1P1 agonist co-added at EC20, 2 nM; 100% = saturating reference agonist, 0% = basal; activation, % at 9.5 µM; 56,000 tested, 0.57% active;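 active means activation above a cutoff set at the mean activation of all tested compounds plus 3 SD, cut at about 54% in these data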;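 further: forskolin at 4 µM as EC80 and the EC20 agonist is SEW2871; 100% = SEW2871 at its EC100 plus forskolin at EC80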
S1P3 ag = agonists of human S1P3 receptor; Q99500; S1P3 NFAT-BLA reporter cells, agonism, FRET ratio; relative to 1 µM S1P, basal subtracted; activation, % at 4.5 µM; 60,000 tested, 0.1% active; AID 373;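 active means activation above the screen-wide mean plus 3 SD, cut at about 4.5% in these data, passing the limit was not always enough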
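Assay system: stable CHO line with human S1P3, Gα16, NFAT-BLA reporter; Detection: FRET β-lactamase substrate fluorescence, excitation 405 nm, 460/535 nm emission ratio, background-subtracted; Read-out: percent activation versus median 1 µM S1P response, basal-subtracted, per plate; Incubation: cells plated overnight, compound 4 h 37 °C, substrate 2 h RT.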
M1 antagonist = M1 muscarinic receptor (rat) antagonism. CHO-M1 cells, Fluo-4 calcium, ACh EC80 antagonist mode; stronger effect = lower value. 64,000 tested, 3.4% active. B-score at 10 µM;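 active means calcium fluorescence response, raw or row-and-column corrected B-score, differing from the plate sample mean either way at a set confidence level, mostly lower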
Target sequence (P08482 whole entry, looked up): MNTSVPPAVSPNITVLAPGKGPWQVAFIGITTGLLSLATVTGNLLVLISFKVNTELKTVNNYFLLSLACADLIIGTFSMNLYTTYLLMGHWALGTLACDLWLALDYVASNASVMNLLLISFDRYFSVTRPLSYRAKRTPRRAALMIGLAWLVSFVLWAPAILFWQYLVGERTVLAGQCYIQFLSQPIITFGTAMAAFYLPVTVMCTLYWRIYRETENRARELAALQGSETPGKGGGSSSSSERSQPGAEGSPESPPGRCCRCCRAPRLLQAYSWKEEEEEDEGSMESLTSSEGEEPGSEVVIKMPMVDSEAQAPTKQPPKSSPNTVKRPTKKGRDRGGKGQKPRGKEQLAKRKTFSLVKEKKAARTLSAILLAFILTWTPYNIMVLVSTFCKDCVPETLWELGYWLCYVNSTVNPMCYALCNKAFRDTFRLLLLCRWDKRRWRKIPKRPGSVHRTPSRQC
TNAP act DEA = activates human TNAP at intermediate phosphate acceptor concentration; purified TNAP, CDP-star luminescence, 100 mM DEA, 30 min; stronger effect = higher value; scale: 0 levamisole-inhibited, 1 vehicle-only enzyme; activation factor at 20 µM; 64,000 tested, under 10 active; AID 813;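 active means activation factor of at least 2 at 20 µM, relative to controls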
D1 mod = allosteric modulators of human D1 dopamine receptor. 58,000 tested, 5.9% active. P21728. AID 641. B-score at 10 µM. HEK293 D1, CRE-luciferase, dopamine EC30 potentiation; actives deviate in either direction;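 active means luminescence count or its row- and column-corrected plate score outside the 99.7% band of the plate's sample wells, on either side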
M1 ag confirm = confirmation of rat M1 muscarinic receptor agonists. shares compounds with M1 agonist. CHO-M1 cells, Fluo-4 calcium fluorescence, agonist mode; actives lie on both sides. fluorescence change (max-min) at 10 µM. 1,700 tested, 19% active. AID 1488;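 active means fluorescence change differs from the solvent-only DMSO control mean at a set confidence level in both duplicate runs; inconclusive means differs from solvent-only control mean in just one of two runs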;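 further: an EC20 dose of acetylcholine follows compound addition during the same imaging run; raw fluorescence intensity difference in instrument units with no normalization to controls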
M4 agonist ctr = rat M4 muscarinic agonism, M1 counter-screen; shares compounds with M1 agonist; CHO M4/Gqi5 cells, Fluo-4 calcium fluorescence, agonist mode; actives lie on both sides; fluorescence change (max-min) at 10 µM; 1,700 tested, 9% active; AID 1741;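 active means fluorescence change differing from the plate's solvent-only control wells at 99.7% confidence in both duplicates, whether higher or lower; inconclusive means differs from solvent controls in only one of two duplicates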
Starred values were filed as active, the others as inactive. Hits are enriched below; roughly 11% of the tested compounds scored in any of these assays.

What do the screens show for `COc1ccc2cc(C(=O)NCc3ccco3)c(=Nc3ccc(C(=O)O)cc3)oc2c1`?
M1 agonist: 2.7*; S1P1 ag pot: -11; S1P3 ag: -1; M1 antagonist: -0.02; TNAP act DEA: 0.9; D1 mod: 1.8; M1 ag confirm: inconclusive; M4 agonist ctr: -68

How did O=C(NCc1ccc2c(c1)OCO2)C1CCN(c2ccc(S(=O)(=O)N3CCCC3)cc2)CC1 do in these assays?
M1 agonist: 2.6*; M1 antagonist: -1.9; TNAP act DEA: 1; M1 ag confirm: -14; M4 agonist ctr: -33

Results for C1=CN2CCC1C(c1ccccc1)C2 (stereo not given) ?
M1 agonist: 44*; S1P1 ag pot: -11; S1P3 ag: 0; M1 antagonist: -8*; TNAP act DEA: 1; D1 mod: -0.31; M1 ag confirm: 428*; M4 agonist ctr: 7.6

What do the screens show for `O=C(CCN1CCN(CCO)CC1)Nc1ccc(OCc2ccccc2)cc1`?
M1 agonist: -0.25; S1P1 ag pot: -2; S1P3 ag: 0; M1 antagonist: -0.22; TNAP act DEA: 0.9; D1 mod: 0.33

How did O=C1c2ccccc2N2C(=O)c3ccccc3C2N1Cc1ccco1 (stereo not given) do in these assays?
M1 agonist: 5.3*; M1 antagonist: -0.78; TNAP act DEA: 0.9; D1 mod: 1.6; M1 ag confirm: 0.65; M4 agonist ctr: -28

How did N#CC1=C(N)NC(SCC(=O)Nc2ccccc2)=C(C#N)C12CCCC2 do in these assays?
M1 agonist: 2.9*; M1 antagonist: -0.31; TNAP act DEA: 0.9; D1 mod: -0.56; M1 ag confirm: 7.5; M4 agonist ctr: -5.3

Results for Cc1ccc(S(=O)(=O)n2nc(-c3ccc(Cl)cc3)nc2NCc2ccco2)cc1 ?
M1 agonist: 26*; S1P3 ag: -1; M1 antagonist: -0.38; TNAP act DEA: 0.9; D1 mod: 0.034; M1 ag confirm: -9.4; M4 agonist ctr: -30

Results for Cc1csc2nc(CNS(=O)(=O)c3cccnc3)cn12 ?
M1 agonist: -0.11; S1P1 ag pot: -30; S1P3 ag: 3; M1 antagonist: 0.16; D1 mod: -0.016

What do the screens show for `CC(C)C(c1nnnn1C1CCCCC1)N1CCN(c2ncccn2)CC1` (stereo not given)?
M1 agonist: 4.4*; S1P1 ag pot: 8; S1P3 ag: -1; M1 antagonist: 0.064; TNAP act DEA: 0.9; D1 mod: -0.61; M1 ag confirm: -14; M4 agonist ctr: -33

What do the screens show for `CCN(Cc1ccncc1)S(=O)(=O)c1ccc(C(C)=O)cc1`?
M1 agonist: -0.11; S1P1 ag pot: 24; S1P3 ag: 0; M1 antagonist: -0.52; TNAP act DEA: 0.9; D1 mod: -0.93

How did CCCOc1ccc(C2C(=O)N(C3CCCCC3)CC(=O)N2C2CC2)cc1OC (stereo not given) do in these assays?
M1 agonist: 0.59; M1 antagonist: -0.46; TNAP act DEA: 0.9; D1 mod: -0.79

How did Cc1cc2cc(CCNC(=O)CC(C)(C)C)c(=O)[nH]c2cc1C do in these assays?
M1 agonist: -0.8; S1P1 ag pot: 8; S1P3 ag: -1; M1 antagonist: 0.33; TNAP act DEA: 0.9; D1 mod: -0.6

What do the screens show for `CCCCN(CCCNC(=O)C1CCN(S(=O)(=O)CC)CC1)c1ccccc1`?
M1 agonist: -0.23; S1P1 ag pot: 16; S1P3 ag: -1; M1 antagonist: -0.038; TNAP act DEA: 0.9; D1 mod: 0.23

Results for Cc1ccc(-c2nc3cc(N)ccc3o2)cc1 ?
M1 agonist: 2.4*; S1P1 ag pot: -18; S1P3 ag: -1; M1 antagonist: 0.68; TNAP act DEA: 0.8; D1 mod: -3.7*; M1 ag confirm: -11; M4 agonist ctr: -14

High-throughput results from PubChem BioAssay.
